{"source": "ChEMBL document CHEMBL4118248", "about": "“Small Molecule Proprotein Convertase Subtilisin/Kexin Type 9 (PCSK9) Inhibitors: Hit to Lead Optimization of Systemic Agents” (J Med Chem, 2018)", "key": {"[1]": {"assay": "Lipophilicity, log D of the compound by shake flask method", "type": "physicochemical", "details": "octanol/water", "in_short": "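LogD measured by the shake-flask method.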"}, "IEC-6": {"test_system": "IEC-6", "assay": "Cytotoxicity against rat IEC-6 cells assessed as reduction in cell viability after 3 days by CellTiter-Glo assay", "type": "cell-based", "details": "IEC-6, 72 h", "in_short": "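Rat intestinal epithelial IEC-6 cells; viability read by CellTiter-Glo ATP luminescence.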"}, "[2]": {"assay": "Apparent permeability in RRCK cells", "type": "ADME, cell-based, Canis lupus familiaris, MDCKII-LE", "details": "dog, MDCK", "in_short": "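Passive permeability measured in RRCK cells, a modified Madin-Darby canine kidney line; Papp reported in 10^-6 cm/s.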"}, "[3]": {"assay": "Intrinsic clearance in rat liver microsomes", "type": "ADME, microsome", "details": "read-out: CLH"}, "[4]": {"assay": "Intrinsic clearance in human liver microsomes", "type": "ADME, microsome", "details": "read-out: CLH"}, "80S Ribosome [5]": {"biological_target": "80S Ribosome", "assay": "Binding affinity to 80S ribosome in human HuH7 cells harboring pCMV-truncated human PCSK9 (1 to 152 residues)-proLuc assessed as inhibition of PCSK9 mRNA translation after overnight incubation by luciferase reporter gene assay", "type": "cell-based", "details": "huh-7", "in_short": "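Huh7 cells stably carry human PCSK9 prodomain (aa 1-152) fused to firefly luciferase (aa 2-550) in pcDNA3.1, kept under 900 µg/mL Geneticin. Plated 10,000/well in phenol red-free DMEM/10% FBS and left 4 h, then compound added (top final 20 µM, 0.5% DMSO). Incubated overnight at 37 °C, luminescence read with SteadyGlo.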"}, "[6]": {"assay": "Permeability from apical to basolateral side in MDCK cells harboring MDR1", "type": "ADME, cell-based, Canis lupus familiaris", "details": "dog, read-out: permeability", "in_short": "(§1)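 Bidirectional permeability across MDR1-transfected MDCK monolayers, apical-to-basolateral and basolateral-to-apical; Papp reported in 10^-6 cm/s.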"}, "[7]": {"assay": "Permeability from basolateral to apical side in MDCK cells harboring MDR1", "type": "ADME, cell-based, Canis lupus familiaris", "details": "dog, read-out: permeability", "in_short": "as §1"}, "Cytochrome P450 2D6": {"biological_target": "Cytochrome P450 2D6 (Homo sapiens, UniProt P10635)", "sequence (P10635 whole entry)": "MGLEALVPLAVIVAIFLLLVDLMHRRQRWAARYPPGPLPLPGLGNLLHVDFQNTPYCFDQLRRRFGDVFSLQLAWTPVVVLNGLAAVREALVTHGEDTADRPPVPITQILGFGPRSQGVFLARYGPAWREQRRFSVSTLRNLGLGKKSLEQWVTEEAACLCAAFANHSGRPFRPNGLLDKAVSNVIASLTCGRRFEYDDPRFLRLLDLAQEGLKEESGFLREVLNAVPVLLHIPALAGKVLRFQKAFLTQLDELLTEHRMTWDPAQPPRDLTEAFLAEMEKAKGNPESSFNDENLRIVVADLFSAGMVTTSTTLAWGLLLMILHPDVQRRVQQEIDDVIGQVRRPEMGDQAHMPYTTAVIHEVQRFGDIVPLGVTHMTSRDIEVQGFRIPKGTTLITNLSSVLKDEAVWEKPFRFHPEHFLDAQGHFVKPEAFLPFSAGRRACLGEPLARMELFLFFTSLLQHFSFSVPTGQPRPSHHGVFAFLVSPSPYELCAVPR", "assay": "Inhibition of CYP2D6 (unknown origin)", "type": "ADME", "in_short": "(§2)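 Inhibition of CYP1A2, 2D6, 2C9 and 3A4 reported as IC50, or as percent inhibition at 3 µM.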"}, "Cytochrome P450 2C9": {"biological_target": "Cytochrome P450 2C9 (Homo sapiens, UniProt P11712)", "sequence (P11712 whole entry)": "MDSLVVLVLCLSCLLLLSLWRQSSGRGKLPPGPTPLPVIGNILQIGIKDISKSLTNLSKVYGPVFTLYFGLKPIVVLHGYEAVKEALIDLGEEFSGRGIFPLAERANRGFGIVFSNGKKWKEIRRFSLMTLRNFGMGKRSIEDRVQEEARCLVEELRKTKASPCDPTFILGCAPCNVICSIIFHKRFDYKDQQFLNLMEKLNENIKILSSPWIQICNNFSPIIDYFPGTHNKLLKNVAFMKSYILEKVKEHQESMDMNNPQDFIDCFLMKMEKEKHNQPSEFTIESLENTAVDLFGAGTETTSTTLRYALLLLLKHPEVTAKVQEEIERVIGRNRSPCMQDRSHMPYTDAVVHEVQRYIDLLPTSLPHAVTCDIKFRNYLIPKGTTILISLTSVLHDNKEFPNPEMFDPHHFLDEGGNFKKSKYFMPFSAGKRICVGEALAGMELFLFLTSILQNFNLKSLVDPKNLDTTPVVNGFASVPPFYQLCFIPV", "assay": "Inhibition of CYP2C9 (unknown origin)", "type": "ADME", "in_short": "as §2"}, "Cytochrome P450 3A4": {"biological_target": "Cytochrome P450 3A4 (Homo sapiens, UniProt P08684)", "sequence (P08684 whole entry)": "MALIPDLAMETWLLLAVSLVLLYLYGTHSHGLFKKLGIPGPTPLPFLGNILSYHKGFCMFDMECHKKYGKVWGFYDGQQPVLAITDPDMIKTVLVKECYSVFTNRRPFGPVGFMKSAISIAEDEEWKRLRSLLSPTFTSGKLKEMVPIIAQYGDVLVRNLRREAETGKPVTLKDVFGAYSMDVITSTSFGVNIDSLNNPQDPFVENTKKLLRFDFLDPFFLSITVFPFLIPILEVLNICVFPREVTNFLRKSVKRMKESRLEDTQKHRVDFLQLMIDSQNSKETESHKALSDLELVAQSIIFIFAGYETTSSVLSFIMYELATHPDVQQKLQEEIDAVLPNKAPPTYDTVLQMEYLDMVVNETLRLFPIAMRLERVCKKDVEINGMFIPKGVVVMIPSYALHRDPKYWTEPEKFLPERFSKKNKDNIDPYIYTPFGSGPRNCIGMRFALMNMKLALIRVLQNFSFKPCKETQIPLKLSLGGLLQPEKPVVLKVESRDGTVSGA", "assay": "Inhibition of CYP3A4 (unknown origin)", "type": "ADME", "in_short": "as §2"}, "[8]": {"assay": "Fraction unbound in rat plasma", "type": "ADME, cell-free", "in_short": "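Unbound fraction measured in rat plasma.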"}, "80S Ribosome [9]": {"biological_target": "80S Ribosome", "assay": "Binding affinity to 80S ribosome in human HuH7 cells assessed as inhibition of PCSK9 mRNA translation after overnight incubation by ELISA", "type": "cell-based", "details": "huh-7", "in_short": "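Huh7 cells kept in high-glucose DMEM, 10% BSA-free FBS, 2 mM L-glutamine, pen/strep at 37 °C, 5% CO2. Plated 7,500/well with compound or vehicle and incubated overnight (16-20 h). Secreted PCSK9 in the medium read by AlphaLISA: two antibodies to different mature-PCSK9 epitopes, biotinylated antibody 3 nM final, acceptor beads 10 µg/mL, 0.5 h rt; streptavidin donor beads 40 µg/mL, 1 h rt.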"}, "Bone marrow cell": {"test_system": "Bone marrow cell", "assay": "Cytotoxicity against rat bone marrow cells assessed as reduction in cell viability after 72 hrs by CellTiter-Glo assay", "type": "cell-based"}, "[10]": {"assay": "Cytotoxicity against human CD34-positive hematopoietic progenitor cells assessed as reduction in cell viability after 72 hrs by CellTiter-Glo assay", "type": "cell-based"}, "Rattus norvegicus [11]": {"test_system": "Rattus norvegicus", "assay": "Reduction in total cholesterol level in Crl:CD(SD) rat at 50 mg/kg/day, po daily via gavage for 14 days measured on day 15 post last dose relative to control", "type": "functional", "parameters": "scale not given: the % may be the effect or the level left"}, "Rattus norvegicus [12]": {"test_system": "Rattus norvegicus", "assay": "Reduction in LDL cholesterol level in Crl:CD(SD) rat at 50 mg/kg/day, po daily via gavage for 14 days measured on day 15 post last dose relative to control", "type": "functional", "parameters": "scale not given: the % may be the effect or the level left"}, "Rattus norvegicus [13]": {"test_system": "Rattus norvegicus", "assay": "Toxicity in Crl:CD(SD) rat assessed as decrease in hematocrit and hemoglobin level at 50 mg/kg/day, po daily via gavage for 14 days measured on day 15 post last dose relative to control", "type": "organism-based", "parameters": "scale not given: the % may be the effect or the level left", "details": "in vivo, 336 h"}, "Rattus norvegicus [14]": {"test_system": "Rattus norvegicus", "assay": "Toxicity in Crl:CD(SD) rat assessed as decrease in total nucleated cell count at 50 mg/kg/day, po daily via gavage for 14 days measured on day 15 post last dose relative to control", "type": "organism-based", "parameters": "scale not given: the % may be the effect or the level left", "details": "in vivo, 336 h"}, "Rattus norvegicus [15]": {"test_system": "Rattus norvegicus", "assay": "Toxicity in Crl:CD(SD) rat assessed as decrease in absolute maturing erythroid cells at 50 mg/kg/day, po daily via gavage for 14 days measured on day 15 post last dose relative to control", "type": "organism-based", "parameters": "scale not given: the % may be the effect or the level left", "details": "in vivo, 336 h"}, "Rattus norvegicus [16]": {"test_system": "Rattus norvegicus", "assay": "Toxicity in Crl:CD(SD) rat assessed as decrease in total erythroid cells at 50 mg/kg/day, po daily via gavage for 14 days measured on day 15 post last dose relative to control", "type": "organism-based", "parameters": "scale not given: the % may be the effect or the level left", "details": "in vivo, 336 h"}, "Rattus norvegicus [17]": {"test_system": "Rattus norvegicus", "assay": "Toxicity in Crl:CD(SD) rat assessed as decrease in WBC at 50 mg/kg/day, po daily via gavage for 14 days measured on day 15 post last dose relative to control", "type": "organism-based", "parameters": "scale not given: the % may be the effect or the level left", "details": "in vivo, 336 h"}, "Rattus norvegicus [18]": {"test_system": "Rattus norvegicus", "assay": "Toxicity in Crl:CD(SD) rat assessed as decrease in eosinophils at 50 mg/kg/day, po daily via gavage for 14 days measured on day 15 post last dose relative to control", "type": "organism-based", "parameters": "scale not given: the % may be the effect or the level left", "details": "in vivo, 336 h"}, "Rattus norvegicus [19]": {"test_system": "Rattus norvegicus", "assay": "Toxicity in Crl:CD(SD) rat assessed as decrease in basophils at 50 mg/kg/day, po daily via gavage for 14 days measured on day 15 post last dose relative to control", "type": "organism-based", "parameters": "scale not given: the % may be the effect or the level left", "details": "in vivo, 336 h"}, "Rattus norvegicus [20]": {"test_system": "Rattus norvegicus", "assay": "Toxicity in Crl:CD(SD) rat assessed as decrease in total T cells at 50 mg/kg/day, po daily via gavage for 14 days measured on day 15 post last dose relative to control", "type": "organism-based", "parameters": "scale not given: the % may be the effect or the level left", "details": "in vivo, 336 h"}, "Rattus norvegicus [21]": {"test_system": "Rattus norvegicus", "assay": "Toxicity in Crl:CD(SD) rat assessed as decrease in helper T cells at 50 mg/kg/day, po daily via gavage for 14 days measured on day 15 post last dose relative to control", "type": "organism-based", "parameters": "scale not given: the % may be the effect or the level left", "details": "in vivo, 336 h"}, "Rattus norvegicus [22]": {"test_system": "Rattus norvegicus", "assay": "Toxicity in Crl:CD(SD) rat assessed as decrease in cytotoxic T cells at 50 mg/kg/day, po daily via gavage for 14 days measured on day 15 post last dose relative to control", "type": "organism-based", "parameters": "scale not given: the % may be the effect or the level left", "details": "in vivo, 336 h"}, "Rattus norvegicus [23]": {"test_system": "Rattus norvegicus", "assay": "Toxicity in Crl:CD(SD) rat assessed as decrease in B cells at 50 mg/kg/day, po daily via gavage for 14 days measured on day 15 post last dose relative to control", "type": "organism-based", "parameters": "scale not given: the % may be the effect or the level left", "details": "in vivo, 336 h"}, "Rattus norvegicus [24]": {"test_system": "Rattus norvegicus", "assay": "Toxicity in Crl:CD(SD) rat assessed as single cell necrosis in crypt cells in ileum at 50 mg/kg/day, po daily via gavage for 14 days measured on day 15 post last dose", "type": "organism-based", "details": "in vivo, 336 h"}, "Rattus norvegicus [25]": {"test_system": "Rattus norvegicus", "assay": "Toxicity in Crl:CD(SD) rat at 5 to 15 mg/kg/day, po daily via gavage for 14 days measured on day 15 post last dose", "type": "organism-based", "details": "in vivo, 336 h"}, "[26]": {"assay": "Total Cmax in Crl:CD(SD) rat at 15 mg/kg/day, po daily via gavage for 14 days measured on day 14 post last dose up to 24 hrs", "type": "ADME, organism-based", "parameters": "dose 15 mg/kg/day, route oral", "details": "in vivo"}, "[27]": {"assay": "Total plasma concentration in Crl:CD(SD) rat at 15 mg/kg/day, po daily via gavage for 14 days measured on day 14 post last dose up to 24 hrs", "type": "ADME, organism-based", "details": "in vivo"}, "Rattus norvegicus [28]": {"test_system": "Rattus norvegicus", "assay": "Toxicity in Crl:CD(SD) rat at 15 mg/kg/day, po daily via gavage for 14 days", "type": "organism-based", "details": "in vivo, 336 h"}, "80S Ribosome [29]": {"biological_target": "80S Ribosome", "assay": "Binding affinity of [3H]PF-06446846 to human 80S ribosome"}}, "data": [{"smiles": "O=C(c1ccc(-n2nnc3cccnc32)cc1)N(c1ncccc1Cl)[C@@H]1CCCNC1", "values": [{"measurement": "logD", "setting": "[1]", "result": 0.8}, {"measurement": "IC50", "setting": "IEC-6", "result": "> 20000", "unit": "nM"}, {"measurement": "Papp", "setting": "[2]", "result": 15, "unit": "×10⁻⁶ cm/s"}, {"measurement": "microsomal CLint", "setting": "[3]", "result": 18.2, "unit": "µL/min/mg"}, {"measurement": "microsomal CLint", "setting": "[4]", "result": 9.7, "unit": "µL/min/mg"}, {"measurement": "IC50", "setting": "80S Ribosome [5]", "result": 380, "unit": "nM"}, {"measurement": "Papp A→B", "setting": "[6]", "result": 1.5, "unit": "×10⁻⁶ cm/s"}, {"measurement": "Papp B→A", "setting": "[7]", "result": 20.6, "unit": "×10⁻⁶ cm/s"}, {"measurement": "IC50", "setting": "Cytochrome P450 2D6", "result": "> 30000", "unit": "nM"}, {"measurement": "IC50", "setting": "Cytochrome P450 2C9", "result": "> 30000", "unit": "nM"}, {"measurement": "IC50", "setting": "Cytochrome P450 3A4", "result": "> 30000", "unit": "nM"}, {"measurement": "fraction unbound", "setting": "[8]", "result": 0.2}, {"measurement": "IC50", "setting": "80S Ribosome [9]", "result": 820, "unit": "nM"}, {"measurement": "IC50", "setting": "Bone marrow cell", "result": "1200 to 2900", "unit": "nM"}, {"measurement": "IC50", "setting": "[10]", "result": 2700, "unit": "nM"}, {"measurement": "Activity", "setting": "Rattus norvegicus [11]", "result": 30, "unit": "%"}, {"measurement": "Activity", "setting": "Rattus norvegicus [12]", "result": 58, "unit": "%"}, {"measurement": "Activity", "setting": "Rattus norvegicus [13]", "result": "9 to 10", "unit": "%"}, {"measurement": "Activity", "setting": "Rattus norvegicus [14]", "result": 30, "unit": "%"}, {"measurement": "Activity", "setting": "Rattus norvegicus [15]", "result": 48, "unit": "%"}, {"measurement": "Activity", "setting": "Rattus norvegicus [16]", "result": 46, "unit": "%"}, {"measurement": "Activity", "setting": "Rattus norvegicus [17]", "result": 52, "unit": "%"}, {"measurement": "Activity", "setting": "Rattus norvegicus [18]", "result": 54, "unit": "%"}, {"measurement": "Activity", "setting": "Rattus norvegicus [19]", "result": 100, "unit": "%"}, {"measurement": "Activity", "setting": "Rattus norvegicus [20]", "result": 54, "unit": "%"}, {"measurement": "Activity", "setting": "Rattus norvegicus [21]", "result": 54, "unit": "%"}, {"measurement": "Activity", "setting": "Rattus norvegicus [22]", "result": 54.5, "unit": "%"}, {"measurement": "Activity", "setting": "Rattus norvegicus [23]", "result": 58, "unit": "%"}, {"measurement": "Activity", "setting": "Rattus norvegicus [24]", "result": "Toxic"}, {"measurement": "Activity", "setting": "Rattus norvegicus [25]", "result": "Non-Toxic"}, {"measurement": "Cmax", "setting": "[26]", "result": 1640, "unit": "ng/mL"}, {"measurement": "concentration", "setting": "[27]", "result": 2420, "unit": "nM"}, {"measurement": "NOAEL", "setting": "Rattus norvegicus [28]", "result": 478, "unit": "nM"}, {"measurement": "Ki", "setting": "80S Ribosome [29]", "result": 7000, "unit": "nM"}]}]}
